For data set [1] the following is noted: synthetic ACE inhibitor drugs; ref Lee and Hur, 2017; cited from earlier work.
The next data set deals with ACE. The conditions noted are these: peptides with C-terminal Tyr residues; ref Chen et al., 2009; Erdmann et al., 2006; Ko et al., 2012; Liu et al., 2021; Yu et al., 2019; cited from earlier work.
Data set [2] concerns the target ACE (angiotensin I-converting enzyme) (Homo sapiens, UniProt P12821). Description: ACE inhibition activity. It counts as biochemical. The method, boiled down: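 Commercial ACE kit-WST run according to the manufacturer's protocol. The test compound was a peptide purified from an alcalase hydrolysate of velvet antler (<5 kDa ultrafiltration fraction, then Sephadex G-25, then reverse-phase HPLC) and lyophilized. Results are reported as mean±SD. Groups were compared by one-way ANOVA with Duncan's multiple range test, with significance at p<0.05.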

No end group written: not given here.

ACE (angiotensin I-converting enzyme), sequence (P12821 30-1306, species assumed): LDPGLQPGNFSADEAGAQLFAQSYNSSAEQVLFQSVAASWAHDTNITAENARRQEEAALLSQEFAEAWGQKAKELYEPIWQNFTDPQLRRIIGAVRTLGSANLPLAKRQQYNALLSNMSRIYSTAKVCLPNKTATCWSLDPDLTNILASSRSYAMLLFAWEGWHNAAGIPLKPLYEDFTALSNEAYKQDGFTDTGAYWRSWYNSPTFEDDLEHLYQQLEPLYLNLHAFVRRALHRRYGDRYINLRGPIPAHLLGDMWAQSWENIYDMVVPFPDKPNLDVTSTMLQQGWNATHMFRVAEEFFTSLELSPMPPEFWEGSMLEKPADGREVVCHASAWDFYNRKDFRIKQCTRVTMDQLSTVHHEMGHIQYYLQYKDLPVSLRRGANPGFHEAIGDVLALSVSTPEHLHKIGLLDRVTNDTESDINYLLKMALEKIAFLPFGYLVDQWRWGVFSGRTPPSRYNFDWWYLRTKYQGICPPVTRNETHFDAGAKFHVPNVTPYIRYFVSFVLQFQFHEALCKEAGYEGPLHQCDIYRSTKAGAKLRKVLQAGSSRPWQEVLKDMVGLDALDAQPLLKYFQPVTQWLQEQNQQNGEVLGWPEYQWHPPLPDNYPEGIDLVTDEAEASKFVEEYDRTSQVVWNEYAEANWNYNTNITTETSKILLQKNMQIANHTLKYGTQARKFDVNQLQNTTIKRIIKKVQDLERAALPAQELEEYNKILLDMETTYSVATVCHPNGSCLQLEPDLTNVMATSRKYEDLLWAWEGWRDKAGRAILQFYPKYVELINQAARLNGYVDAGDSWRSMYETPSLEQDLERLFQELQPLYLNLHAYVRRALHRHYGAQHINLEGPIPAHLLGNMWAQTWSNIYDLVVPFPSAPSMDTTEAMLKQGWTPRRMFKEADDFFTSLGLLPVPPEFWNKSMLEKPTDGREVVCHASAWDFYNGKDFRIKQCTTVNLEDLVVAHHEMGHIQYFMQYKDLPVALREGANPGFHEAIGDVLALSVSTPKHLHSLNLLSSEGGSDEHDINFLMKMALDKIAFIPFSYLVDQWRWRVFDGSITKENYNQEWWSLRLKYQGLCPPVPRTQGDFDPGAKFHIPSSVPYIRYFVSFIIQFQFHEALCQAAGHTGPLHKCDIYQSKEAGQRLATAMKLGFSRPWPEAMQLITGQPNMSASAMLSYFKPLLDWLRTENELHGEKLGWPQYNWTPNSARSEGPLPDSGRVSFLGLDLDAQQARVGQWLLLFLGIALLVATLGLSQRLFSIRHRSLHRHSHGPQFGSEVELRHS

On to `CCOC(=O)[C@H](CCc1ccccc1)N[C@H]1CCc2ccccc2N(CC(=O)O)C1=O` [benazepril], for which the side effects result in data set [1] was “headaches, insomnia, fatigue, and increased blood potassium levels”.

As for `C[C@H](CS)C(=O)N1CCC[C@H]1C(=O)O` [captopril], in data set [1], the side effects result was “headaches, insomnia, fatigue, and increased blood potassium levels”.

For `CCOC(=O)[C@H](CCc1ccccc1)N[C@@H](C)C(=O)N1CCC[C@H]1C(=O)O` [enalapril], in data set [1], the side effects entry is “headaches, insomnia, fatigue, and increased blood potassium levels”.

For Arg-Val-Tyr, in the data set with ACE, the “ACE inhibitory activity (in words)” value was “potent ACE inhibitory activities”.

By IC50 is commonly meant the concentration needed to halve the response being measured. High values mean a need for much substance, low ones inhibition by little substance. The inhibition is the change of the read-out against control, counted positive when it falls. Turning to DNRYY [DNRYY, Asp-Asn-Arg-Tyr-Tyr], the midpoint of inhibition in data set [2], the IC50, lay at 3.72 µM. For the same molecule, in data set [2] (read-out: ACE inhibition), the inhibition at 1.75 µM amounted to 23.6%, the inhibition at 3.5 µM was determined as 48.1%, the inhibition at 7 µM amounted to 69.8% and the inhibition at 14 µM worked out at 89.5%.

With Ile-Tyr, the “ACE inhibitory activity (in words)” value in the data set with ACE is “potent ACE inhibitory activities”.

Regarding Met-Tyr, the “ACE inhibitory activity (in words)” value with ACE is reported as “potent ACE inhibitory activities”.

Val-Tyr: the “ACE inhibitory activity (in words)” value in the data set on ACE is on record as “potent ACE inhibitory activities”.

The values are drawn from article PMC9890357 (Food Science of Animal Resources, 2023).
